Values after ≈ are worked out from the molar mass of the structure shown. Values joined by “and” are separate entries in the source; they are usually repeats but may differ in a detail not shown here. Equal entries are not always repeated.
Test system: HepG2
Assay: Cytotoxicity against human HepG2 cells after 96 hrs by MTT assay
Assay type: functional, cell-based
Details: HepG2, 96 h

| Compound | IC50 |
| --- | --- |
| Cc1nn2c(nnc3c(C)n[nH]c32)c1/N=N/c1c(C)n(C)n(-c2ccccc2)c1=O | 210 µg/mL (≈ 521 µM) |
| Cc1[nH]nc(NN=C(C#N)C#N)c1/N=N/c1c(C)n(C)n(-c2ccccc2)c1=O | 183 µg/mL (≈ 470 µM) |
| Cc1nn2c(nnc3c(N)c(C#N)c(N)nc32)c1/N=N/c1c(C)n(C)n(-c2ccccc2)c1=O | 203 µg/mL (≈ 448 µM) |
| CC1=NNC(=O)/C1=N/Nc1n[nH]c(C)c1/N=N/c1c(C)n(C)n(-c2ccccc2)c1=O | 202 µg/mL (≈ 480 µM) |
| CC(=N)/C(C#N)=N\Nc1n[nH]c(C)c1/N=N/c1c(C)n(C)n(-c2ccccc2)c1=O | 70.8 µg/mL (≈ 175 µM) |
| CC(=O)c1nnc2c(/N=N/c3c(C)n(C)n(-c4ccccc4)c3=O)c(C)nn2c1C | 39.3 µg/mL (≈ 97.2 µM) |
| Cc1[nH]nc(N)c1/N=N/c1c(C)n(C)n(-c2ccccc2)c1=O | 79.1 µg/mL (≈ 254 µM) |
| CCOC(=O)/C(C#N)=N/Nc1n[nH]c(C)c1/N=N/c1c(C)n(C)n(-c2ccccc2)c1=O | 153 µg/mL (≈ 352 µM) |
| O=c1[nH]cc(F)c(=O)[nH]1 [FLUOROURACIL] | 9.1 µg/mL (≈ 70 µM) |
| Cc1nn2c(N)c(C#N)nnc2c1/N=N/c1c(C)n(C)n(-c2ccccc2)c1=O | 254 µg/mL (≈ 654 µM) |

Test system: MCF7
Assay: Cytotoxicity against human MCF7 cells after 96 hrs by MTT assay
Assay type: functional, cell-based
Details: MCF7, 96 h

| Compound | IC50 |
| --- | --- |
| Cc1nn2c(nnc3c(C)n[nH]c32)c1/N=N/c1c(C)n(C)n(-c2ccccc2)c1=O | 411 µg/mL (≈ 1020 µM) |
| Cc1[nH]nc(NN=C(C#N)C#N)c1/N=N/c1c(C)n(C)n(-c2ccccc2)c1=O | 221 µg/mL (≈ 570 µM) |
| Cc1nn2c(nnc3c(N)c(C#N)c(N)nc32)c1/N=N/c1c(C)n(C)n(-c2ccccc2)c1=O | 419 µg/mL (≈ 922 µM) |
| CC1=NNC(=O)/C1=N/Nc1n[nH]c(C)c1/N=N/c1c(C)n(C)n(-c2ccccc2)c1=O | 393 µg/mL (≈ 935 µM) |
| CC(=N)/C(C#N)=N\Nc1n[nH]c(C)c1/N=N/c1c(C)n(C)n(-c2ccccc2)c1=O | 69 µg/mL (≈ 171 µM) |
| CC(=O)c1nnc2c(/N=N/c3c(C)n(C)n(-c4ccccc4)c3=O)c(C)nn2c1C | 30.6 µg/mL (≈ 75.7 µM) |
| Cc1[nH]nc(N)c1/N=N/c1c(C)n(C)n(-c2ccccc2)c1=O | 84.7 µg/mL (≈ 272 µM) |
| CCOC(=O)/C(C#N)=N/Nc1n[nH]c(C)c1/N=N/c1c(C)n(C)n(-c2ccccc2)c1=O | 150 µg/mL (≈ 344 µM) |
| O=c1[nH]cc(F)c(=O)[nH]1 [FLUOROURACIL] | 2.5 µg/mL (≈ 19.2 µM) |
| Cc1nn2c(N)c(C#N)nnc2c1/N=N/c1c(C)n(C)n(-c2ccccc2)c1=O | 452 µg/mL (≈ 1160 µM) |

Test system: not listed separately
Assay: Antioxidant activity assessed as ABTS free radical scavenging activity at 1 mg/mL by spectroscopic analysis
Assay type: functional
Details: not given
In short: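 ABTS radical cation generated by reacting ABTS with MnO2 (25 mg/mL) in phosphate buffer pH 7, then centrifuged and filtered. Absorbance read at 734 nm before and after adding test sample (1 mg/mL in MeOH/buffer 1:1). % inhibition = [A(control) − A(test)]/A(control) × 100. Ascorbic acid (2 mM) as positive control; solvent blank without ABTS.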

| Compound | inhibition |
| --- | --- |
| Cc1nn2c(nnc3c(C)n[nH]c32)c1/N=N/c1c(C)n(C)n(-c2ccccc2)c1=O | 16.1% |
| O=C1O[C@H]([C@@H](O)CO)C(O)=C1O | 92.3% |
| Cc1[nH]nc(NN=C(C#N)C#N)c1/N=N/c1c(C)n(C)n(-c2ccccc2)c1=O | 17.2% |
| Cc1nn2c(nnc3c(N)c(C#N)c(N)nc32)c1/N=N/c1c(C)n(C)n(-c2ccccc2)c1=O | 8.28% |
| CC1=NNC(=O)/C1=N/Nc1n[nH]c(C)c1/N=N/c1c(C)n(C)n(-c2ccccc2)c1=O | 16.1% |
| CC(=N)/C(C#N)=N\Nc1n[nH]c(C)c1/N=N/c1c(C)n(C)n(-c2ccccc2)c1=O | 28.6% |
| CC(=O)c1nnc2c(/N=N/c3c(C)n(C)n(-c4ccccc4)c3=O)c(C)nn2c1C | 27.5% |
| Cc1[nH]nc(N)c1/N=N/c1c(C)n(C)n(-c2ccccc2)c1=O | 28.4% |
| CCOC(=O)/C(C#N)=N/Nc1n[nH]c(C)c1/N=N/c1c(C)n(C)n(-c2ccccc2)c1=O | 21.6% |
| Cc1nn2c(N)c(C#N)nnc2c1/N=N/c1c(C)n(C)n(-c2ccccc2)c1=O | 15.9% |

Test system: not listed separately
Assay: Cytotoxicity against mouse EAC after 2 hrs by trypan blue staining based hemocytometer analysis
Assay type: functional, Ehrlich
Details: not given
In short: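 Ehrlich ascites cells aspirated aseptically from the peritoneal cavity of a donor animal. Held in RPMI with 10% FBS at 37 °C, 5% CO2 for 2 h with compound at 25, 50 and 100 µg, final DMSO 0.1%. Dead cells counted by trypan blue staining on a hemocytometer; DMSO-only control viability exceeded 95%. 5-Fluorouracil as reference.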

| Compound | ED25 | ED100 | ED50 |
| --- | --- | --- | --- |
| Cc1nn2c(nnc3c(C)n[nH]c32)c1/N=N/c1c(C)n(C)n(-c2ccccc2)c1=O | 34.69 µg | 61 µg |  |
| Cc1[nH]nc(NN=C(C#N)C#N)c1/N=N/c1c(C)n(C)n(-c2ccccc2)c1=O | 27.85 µg | 64 µg |  |
| Cc1nn2c(nnc3c(N)c(C#N)c(N)nc32)c1/N=N/c1c(C)n(C)n(-c2ccccc2)c1=O | 62.53 µg | 40.6 µg |  |
| CC1=NNC(=O)/C1=N/Nc1n[nH]c(C)c1/N=N/c1c(C)n(C)n(-c2ccccc2)c1=O | 26.63 µg | 63.3 µg |  |
| CC(=N)/C(C#N)=N\Nc1n[nH]c(C)c1/N=N/c1c(C)n(C)n(-c2ccccc2)c1=O | 1.3 µg | 80 µg |  |
| CC(=O)c1nnc2c(/N=N/c3c(C)n(C)n(-c4ccccc4)c3=O)c(C)nn2c1C | 11.01 µg | 73.9 µg |  |
| Cc1[nH]nc(N)c1/N=N/c1c(C)n(C)n(-c2ccccc2)c1=O | 1.71 µg | 79.3 µg |  |
| CCOC(=O)/C(C#N)=N/Nc1n[nH]c(C)c1/N=N/c1c(C)n(C)n(-c2ccccc2)c1=O | 22.53 µg | 68.7 µg |  |
| O=c1[nH]cc(F)c(=O)[nH]1 [FLUOROURACIL] | 32.26 µg | 68 µg | 38.6 µg |
| Cc1nn2c(N)c(C#N)nnc2c1/N=N/c1c(C)n(C)n(-c2ccccc2)c1=O | 34.26 µg | 62 µg |  |

Same assay, conditions: ehrlich

| Compound | IC50 |
| --- | --- |
| Cc1nn2c(nnc3c(C)n[nH]c32)c1/N=N/c1c(C)n(C)n(-c2ccccc2)c1=O | 92.1 µg and 43 µg |
| Cc1[nH]nc(NN=C(C#N)C#N)c1/N=N/c1c(C)n(C)n(-c2ccccc2)c1=O | 94.3 µg |
| CC1=NNC(=O)/C1=N/Nc1n[nH]c(C)c1/N=N/c1c(C)n(C)n(-c2ccccc2)c1=O | 93 µg and 45.5 µg |
| CC(=N)/C(C#N)=N\Nc1n[nH]c(C)c1/N=N/c1c(C)n(C)n(-c2ccccc2)c1=O | 97.5 µg and 60.1 µg |
| CC(=O)c1nnc2c(/N=N/c3c(C)n(C)n(-c4ccccc4)c3=O)c(C)nn2c1C | 96.7 µg and 55.5 µg |
| Cc1[nH]nc(N)c1/N=N/c1c(C)n(C)n(-c2ccccc2)c1=O | 97 µg and 58 µg |
| CCOC(=O)/C(C#N)=N/Nc1n[nH]c(C)c1/N=N/c1c(C)n(C)n(-c2ccccc2)c1=O | 94.9 µg and 49.8 µg |
| O=c1[nH]cc(F)c(=O)[nH]1 [FLUOROURACIL] | 97.3 µg |
| Cc1nn2c(N)c(C#N)nnc2c1/N=N/c1c(C)n(C)n(-c2ccccc2)c1=O | 91.9 µg and 42.8 µg |

Test system: WI-38
Assay: Cytotoxicity against human WI38 cells after 96 hrs by MTT assay
Assay type: functional, cell-based
Details: WI-38, 96 h

| Compound | IC50 |
| --- | --- |
| Cc1nn2c(nnc3c(C)n[nH]c32)c1/N=N/c1c(C)n(C)n(-c2ccccc2)c1=O | 311 µg/mL (≈ 772 µM) |
| Cc1[nH]nc(NN=C(C#N)C#N)c1/N=N/c1c(C)n(C)n(-c2ccccc2)c1=O | 197 µg/mL (≈ 508 µM) |
| Cc1nn2c(nnc3c(N)c(C#N)c(N)nc32)c1/N=N/c1c(C)n(C)n(-c2ccccc2)c1=O | 303 µg/mL (≈ 667 µM) |
| CC1=NNC(=O)/C1=N/Nc1n[nH]c(C)c1/N=N/c1c(C)n(C)n(-c2ccccc2)c1=O | 300 µg/mL (≈ 713 µM) |
| CC(=N)/C(C#N)=N\Nc1n[nH]c(C)c1/N=N/c1c(C)n(C)n(-c2ccccc2)c1=O | 70.2 µg/mL (≈ 174 µM) |
| CC(=O)c1nnc2c(/N=N/c3c(C)n(C)n(-c4ccccc4)c3=O)c(C)nn2c1C | 40.3 µg/mL (≈ 99.6 µM) |
| Cc1[nH]nc(N)c1/N=N/c1c(C)n(C)n(-c2ccccc2)c1=O | 73.1 µg/mL (≈ 235 µM) |
| CCOC(=O)/C(C#N)=N/Nc1n[nH]c(C)c1/N=N/c1c(C)n(C)n(-c2ccccc2)c1=O | 169 µg/mL (≈ 389 µM) |
| O=c1[nH]cc(F)c(=O)[nH]1 [FLUOROURACIL] | 4 µg/mL (≈ 30.8 µM) |
| Cc1nn2c(N)c(C#N)nnc2c1/N=N/c1c(C)n(C)n(-c2ccccc2)c1=O | 377 µg/mL (≈ 971 µM) |

Test system: Vero
Assay: Cytotoxicity against African green monkey Vero cells after 96 hrs by MTT assay
Assay type: cell-based
Details: Chlorocebus sabaeus

| Compound | IC50 |
| --- | --- |
| Cc1nn2c(nnc3c(C)n[nH]c32)c1/N=N/c1c(C)n(C)n(-c2ccccc2)c1=O | 276 µg/mL (≈ 687 µM) |
| Cc1[nH]nc(NN=C(C#N)C#N)c1/N=N/c1c(C)n(C)n(-c2ccccc2)c1=O | 209 µg/mL (≈ 537 µM) |
| Cc1nn2c(nnc3c(N)c(C#N)c(N)nc32)c1/N=N/c1c(C)n(C)n(-c2ccccc2)c1=O | 220 µg/mL (≈ 485 µM) |
| CC1=NNC(=O)/C1=N/Nc1n[nH]c(C)c1/N=N/c1c(C)n(C)n(-c2ccccc2)c1=O | 214 µg/mL (≈ 508 µM) |
| CC(=N)/C(C#N)=N\Nc1n[nH]c(C)c1/N=N/c1c(C)n(C)n(-c2ccccc2)c1=O | 735 µg/mL (≈ 1820 µM) |
| CC(=O)c1nnc2c(/N=N/c3c(C)n(C)n(-c4ccccc4)c3=O)c(C)nn2c1C | 33.1 µg/mL (≈ 81.8 µM) |
| Cc1[nH]nc(N)c1/N=N/c1c(C)n(C)n(-c2ccccc2)c1=O | 80.3 µg/mL (≈ 258 µM) |
| CCOC(=O)/C(C#N)=N/Nc1n[nH]c(C)c1/N=N/c1c(C)n(C)n(-c2ccccc2)c1=O | 179 µg/mL (≈ 412 µM) |
| O=c1[nH]cc(F)c(=O)[nH]1 [FLUOROURACIL] | 6.4 µg/mL (≈ 49.2 µM) |
| Cc1nn2c(N)c(C#N)nnc2c1/N=N/c1c(C)n(C)n(-c2ccccc2)c1=O | 301 µg/mL (≈ 775 µM) |
